Experimental data reported in ChEMBL document CHEMBL1275449, “Potent in vitro antifungal activities of naturally occurring acetylenic acids” (Antimicrob Agents Chemother, 2008).
Calls of active or inactive are those of the source.

What was measured:
Format in all cases: functional, organism-based
[1] = tested on: Aspergillus niger; test: Antifungal activity against Aspergillus niger ATCC 16404 at 198.1 uM after 48 hrs by CLSI method
[2] = tested on: Candida albicans; test: Antifungal activity against Candida albicans ATCC 14053 at 198.1 uM after 48 hrs by CLSI method
[3] = tested on: Candida albicans; test: Antifungal activity against Candida albicans ATCC 60193 at 198.1 uM after 48 hrs by CLSI method
In short: (§1)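 Candida inocula came from 24–72-h SD agar colonies suspended in saline. They were diluted by OD630 standard curve into RPMI 1640 (0.2% dextrose, 0.03% glutamine, 0.165 M MOPS, pH 7.0) to 1.5 × 10³ CFU/ml. Compounds were run as 11 twofold dilutions in 20% DMSO-saline, in duplicate, at 35°C for 48 h, with OD530 read before and after. Percent growth at the top concentration, IC50, MIC, and MFC (SD agar plating) were derived.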

[4] = tested on: Pichia kudriavzevii; test: Antifungal activity against Candida krusei ATCC 6258 at 169.8 uM after 48 hrs by CLSI method; in short: as §1
[5] = tested on: Candida albicans; test: Antifungal activity against Fluconazole resistant Candida albicans isolate 17 at 169.8 uM after 48 hrs by CLSI method
In short: (§2)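 Candida in CLSI broth microdilution. Saline colony suspension set to 1.5 × 10³ CFU/ml (final) in MOPS-buffered RPMI 1640, pH 7.0. Test agent given as twofold serial dilutions in 20% DMSO-saline, duplicate wells. 35°C for 48 h. Growth read as OD530 before and after incubation. Percent inhibition scored at the highest test concentration.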

[6] = tested on: Candida albicans; test: Antifungal activity against Candida albicans ATCC 32354 at 169.8 uM after 48 hrs by CLSI method; in short: as §1
[7] = tested on: Candida albicans; test: Antifungal activity against Candida albicans ATCC 90028 at 169.8 uM after 48 hrs by CLSI method; in short: as §1
[8] = tested on: Candida albicans; test: Antifungal activity against Candida albicans ATCC 32354 at 168.9 uM after 48 hrs by CLSI method; in short: as §1
[9] = tested on: Candida albicans; test: Antifungal activity against Candida albicans ATCC 60193 at 168.9 uM after 48 hrs by CLSI method; in short: as §1
[10] = tested on: Cryptococcus neoformans; test: Antifungal activity against Cryptococcus neoformans ATCC 90113 at 168.9 uM after 72 hrs by CLSI method
In short: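 SD broth replaced RPMI because growth in RPMI was poor; other CLSI conditions were kept. Inoculum was 1.5 × 10³ CFU/ml from colonies on SD agar, checked by plating. Twofold serial dilutions (11 concentrations) in 20% DMSO-saline were tested in duplicate. OD530 was read before and after incubation at 35°C for 72 h. Percent growth gave IC50; the MIC is the lowest concentration with no detectable growth.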

[11] = tested on: Nakaseomyces glabratus; test: Antifungal activity against Candida glabrata ATCC 90030 at 168.9 uM after 48 hrs by CLSI method; in short: as §1
[12] = tested on: Candida albicans; test: Antifungal activity against Fluconazole resistant Candida albicans isolate 1 at 168.9 uM after 48 hrs by CLSI method; in short: as §2
[13] = tested on: Trichophyton mentagrophytes; test: Antifungal activity against Trichophyton mentagrophytes ATCC 9533 at 168.9 uM after 5 days by CLSI method
[14] = tested on: Candida albicans; test: Antifungal activity against Fluconazole resistant Candida albicans isolate 17 at 187.7 uM after 48 hrs by CLSI method; in short: as §2
[15] = tested on: Trichophyton rubrum; test: Antifungal activity against Trichophyton rubrum ATCC MYA-4438 at 187.7 uM after 5 days by CLSI method
[16] = tested on: Candida albicans; test: Antifungal activity against Candida albicans ATCC 32354 at 187.7 uM after 48 hrs by CLSI method; in short: as §1
[17] = tested on: Aspergillus niger; test: Antifungal activity against Aspergillus niger ATCC 16404 at 187.7 uM after 48 hrs by CLSI method
[18] = tested on: Candida tropicalis; test: Antifungal activity against Candida tropicalis ATCC 750 at 187.7 uM after 48 hrs by CLSI method
In short: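 Yeast suspensions made from 3-5 colonies off 24-72 h SD agar plates in saline. They were diluted by OD630 standard curve in RPMI 1640 (0.2% dextrose, 0.03% glutamine, 0.165 M MOPS, pH 7.0) to 1.5 × 10³ CFU/ml. Twofold dilutions (11 concentrations, 20% DMSO-saline) run in duplicate. OD530 read before and after 35°C, 48 h. Line values are top test concentrations; no-growth endpoints give MIC/MFC.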

[19] = tested on: Pichia kudriavzevii; test: Antifungal activity against Candida krusei ATCC 6258 at 9.4 uM after 48 hrs by CLSI method; in short: as §2
[20] = tested on: Trichophyton rubrum; test: Antifungal activity against Trichophyton rubrum ATCC 10218 at 9.4 uM after 5 days by CLSI method
In short: (§3)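 Trichophyton growth scraped from 1–6-week potato dextrose slants and filtered through Miracloth. Inoculum 2.7 × 10⁴ CFU/ml (final) in 5% Alamar blue-RPMI 1640 buffered with MOPS, pH 7.0. Duplicate twofold dilutions from 20% DMSO-saline. Incubated 35°C for 5 days. Fluorescence read at 544 nm excitation, 590 nm emission. Inhibition assessed at the highest test concentration.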

[21] = tested on: Aspergillus flavus; test: Antifungal activity against Aspergillus flavus ATCC 204304 at 9.4 uM after 48 hrs by CLSI method
In short: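 Aspergillus growth on 1–6-week potato dextrose slants scraped and Miracloth-filtered. Inoculum sized by OD630 curve to 2.7 × 10⁴ CFU/ml (final) in 5% Alamar blue-RPMI 1640 (MOPS, pH 7.0). Duplicate twofold dilutions from 20% DMSO-saline. 35°C for 48 h. Fluorescence 544/590 nm read before and after. Percent inhibition taken at the highest test concentration.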

[22] = tested on: Trichophyton mentagrophytes; test: Antifungal activity against Trichophyton mentagrophytes ATCC 9533 at 9.4 uM after 5 days by CLSI method; in short: as §3

Measured: Activity

CCCCCCCCCC#CCCCCC(=O)O
inactive: [1] | [2] | [3]

CCCCCCCCCCCCC#CCCCCC(=O)O [6-NONADECYNOIC ACID]
inactive: [4] | [5] | [6] | [7]

CCCCCC#CCC#CCC#CCC#CCCCC(=O)O
inactive: [8] | [9] | [10] | [11] | [12] | [13]

CCCCCCCCCCC#CCCCCC(=O)O
inactive: [14] | [15] | [16] | [17] | [18]

CC(=O)N1CCN(c2ccc(OCC3COC(Cn4ccnc4)(c4ccc(Cl)cc4Cl)O3)cc2)CC1 (configuration not stated) [KETOCONAZOLE]
inactive: [19] | [20] | [21] | [22]
